The subject of one data set is BXPC-3. Put plainly: Cytotoxicity against human BxPC-3 cells assessed as inhibition of cell growth incubated for 72 hrs by MTT assay. The class given is functional, cell-based. The note with it: BXPC-3, 72 h. The method in brief: (§1)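 Cells in DMEM with 10% FCS, seeded 24 h before assay at 3 × 10^5 cells per mL and incubated overnight. DMSO stocks (20 mM) diluted to 20 μM–0.1 nM and added to cells for 72 h, with untreated controls. MTT added for the last 6 h, formazan dissolved in DMSO, OD read at 540 nm.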
A general note: Tetrazolium dyes change colour on reduction, which living cells bring about.

For data set [1], the system named is COLO357. Put plainly: Cytotoxicity against human COLO-357 cells assessed as inhibition of cell growth incubated for 72 hrs by MTT assay. The class given is functional, cell-based. The note with it: COLO357, 72 h. In outline: as §1
Another data set has as its system HaCaT. Put plainly: Cytotoxicity against human HaCaT cells assessed as inhibition of cell growth incubated for 72 hrs by MTT assay. The class given is functional, cell-based. The method in brief: as §1
For another data set, the system named is HEK293. Put plainly: Cytotoxicity against human HEK293 cells assessed as inhibition of cell growth incubated for 72 hrs by MTT assay. The note with it: HEK293, 72 h. The class given is functional, cell-based. In outline: as §1
Data set [2] can be described thus: Induction of apoptosis in […] L929 cells at 5 uM incubated for 72 hrs by propidium iodide staining based flow cytometry analysis (reference value: 1.2 %). The class given is functional. In general terms: A flow cytometer gives signals particle by particle.
Data set [3] is described as follows: Inhibition of lamb brain tubulin polymerization assessed as reduction in microtubule formation incubated for 40 mins by spectrophotometric analysis. The class given is tissue-based, Ovis aries.
Data set [4] in a line: Induction of cell cycle arrest in […] L929 cells assessed as G2/M phase at 5 uM incubated for 72 hrs by propidium iodide staining based flow cytometry analysis (reference value: 8 %). The class given is functional.
Data set [5] is described as follows: Toxicity in iv dosed C57BL/6 mouse assessed as lethal dose measured after 24 hrs. The class given is organism-based. The note with it: in vivo. The method in brief: (§2)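 Acute toxicity in C57BL/6 mice, 6–8 weeks old, 10 per group. Each mouse got one intravenous dose of 4, 7, 10 or 13 mg kg–1. The dose range was set in preliminary experiments. Signs of toxicity (ruffled fur, poor mobility, lower body temperature) and lethality were recorded at 24 h and 48 h after injection. Survivors at 48 h were followed for 1 week. LD50 and LD100 were derived.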

Data set [6] has as its system COLO357. Put plainly: Induction of mitotic arrest in human COLO357 cells assessed as disruption of mitotic spindle arrangement at 5 uM incubated for 72 hrs by immunofluorescence based confocal microscopic analysis. The class given is functional, cell-based. In outline:
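COLO-357 cells (10^5 per coverslip) grown overnight, then exposed to 5 μM in complete medium for 72 h. Fixed in 1% paraformaldehyde and permeabilized with 0.1% Triton X100 in PBS. Stained with anti-β-tubulin antibody and AlexaFluor555 anti-mouse IgG, nuclei with Hoechst 33342, then imaged by confocal microscopy.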

Data set [7] can be described thus: Induction of cell cycle arrest in […] L929 cells assessed as G1 phase at 5 uM incubated for 72 hrs by propidium iodide staining based flow cytometry analysis (reference value: 91 %). The class given is functional.
The nature of data set [8]: Toxicity in iv dosed C57BL/6 mouse assessed as lethal dose measured after 40 to 48 hrs. The class given is organism-based. The note with it: in vivo, time 40-48 hrs; for LD50: C57BL/6, mouse; for LD100: mouse. In outline:
as §2

The test system of data set [9] is COLO357. Put plainly: Induction of cell cycle arrest in human COLO357 cells assessed as G2/M phase at 5 uM incubated for 72 hrs by propidium iodide staining based flow cytometry analysis (reference value: 7.2 %). The class given is functional.
Data set [10] concerns COLO357. Put plainly: Induction of apoptosis in human COLO357 cells at 5 uM incubated for 72 hrs by propidium iodide staining based flow cytometry analysis (reference value: 0.3 %). The class given is functional.
Data set [11] concerns COLO357. Put plainly: Induction of cell cycle arrest in human COLO357 cells assessed as G1 phase at 5 uM incubated for 72 hrs by propidium iodide staining based flow cytometry analysis (reference value: 91.1 %). The class given is functional.

Active and inactive are the calls of the source. The rule behind the calls is not given here.

Consider `COC(=O)c1ccc2c(c1)[C@@H](NC(=O)COC(=O)/C=C/C(F)(F)F)CCc1cc(OC)c(OC)c(OC)c1-2`, for which the 50% inhibitory concentration (IC50) in the data set on BXPC-3, with COLO357 [1], with HaCaT and with HEK293 was 16 nM in each case.
Consider `C/C=C/C=C/C(=O)OCC(=O)N[C@H]1CCc2cc(OC)c(OC)c(OC)c2-c2ccc(C(=O)OC)cc21`, for which the values for the Activity in data set [2], in data set [4] and in data set [7] were 5.6%, 61% and 40%, respectively. The IC50 in the data set on BXPC-3 was determined as 3 nM; in data set [3], 6780 nM; in the data set on COLO357 [1] it was 3 nM; with HaCaT, 0.6 nM; in the data set on HEK293, 3 nM. Also, the 50% lethal dose (LD50) at 24 h in data set [5] (C57BL/6, mouse) turned out to be 6.1 mg/kg. In addition, in data set [5] (mouse, 24 h), the LD100 came to 8.4 mg/kg. In addition, in the data set with COLO357 [6], the result was Active.
For `C/C=C/C(=O)NCC(=O)N[C@H]1CCc2cc(OC)c(OC)c(OC)c2-c2ccc(C(=O)OC)cc21`, the IC50 in the data set with BXPC-3, in the data set on COLO357 [1], with HaCaT and in the data set on HEK293 was 80 nM each time.
For the molecule `C=CC(=O)OCC(=O)N[C@H]1CCc2cc(OC)c(OC)c(OC)c2-c2ccc(C(=O)OC)cc21`, the IC50 with BXPC-3, in the data set on COLO357 [1], in the data set with HaCaT and in the data set on HEK293 was 16 nM in each case.
Take `COC(=O)c1ccc2c(c1)[C@@H](NC(=O)CNC(=O)/C=C/C(F)(F)F)CCc1cc(OC)c(OC)c(OC)c1-2`: the IC50 is 16 nM in the data set with BXPC-3, 80 nM in the data set on COLO357 [1], 16 nM with HaCaT and 80 nM in the data set with HEK293.
Take `C=CC(=O)NCC(=O)N[C@H]1CCc2cc(OC)c(OC)c(OC)c2-c2ccc(C(=O)OC)cc21`: the half-maximal inhibitory concentration (IC50) was found to be 80 nM in the data set on BXPC-3, 400 nM in the data set with COLO357 [1], 80 nM in the data set with HaCaT and 400 nM in the data set with HEK293.
In the case of `COc1cc2c(c(OC)c1OC)-c1ccc(OC)c(=O)cc1[C@@H](NC(C)=O)CC2` [COLCHICINE], the Activity is on record as 3% in data set [2]; 61% in the data set on COLO357 [9]; 10% in the data set with COLO357 [10]; 74% in data set [4]; 33% in the data set with COLO357 [11]; 30% in [7]. Moreover, the LD50 in data set [8] is 8.5 mg/kg. The LD100 in data set [8] came to 10.9 mg/kg. Moreover, the IC50 in the data set with BXPC-3 turned out to be 16 nM; in the data set on COLO357 [1], 16 nM; with HaCaT it was 3 nM; in the data set on HEK293, 16 nM. In the data set with COLO357 [6], the outcome was Active.
With `COC(=O)c1ccc2c(c1)[C@@H](NC(=O)CNC(=O)C=C(C)C)CCc1cc(OC)c(OC)c(OC)c1-2`, the IC50 was 16 nM in the data set on BXPC-3, 80 nM in the data set on COLO357 [1], 16 nM in the data set on HaCaT and 16 nM with HEK293.
Consider `COC(=O)c1ccc2c(c1)[C@@H](NC(=O)COC(=O)CC(C)SC[C@@H](NC(C)=O)C(=O)OC)CCc1cc(OC)c(OC)c(OC)c1-2` (mixture of isomers), for which the IC50 in the data set with BXPC-3 was 16 nM; with COLO357 [1], 80 nM; in the data set with HaCaT, 16 nM; in the data set with HEK293 it was 16 nM.
`C/C=C/C=C/C(=O)NCC(=O)N[C@H]1CCc2cc(OC)c(OC)c(OC)c2-c2ccc(C(=O)OC)cc21`: the IC50 in the data set on BXPC-3 came out at 3 nM; with COLO357 [1], 16 nM; in the data set on HaCaT it was 3 nM; in the data set on HEK293, 16 nM.
Turning to `COC(=O)c1ccc2c(c1)[C@@H](NC(=O)COC(=O)C=C(C)C)CCc1cc(OC)c(OC)c(OC)c1-2`, the IC50 in the data set on BXPC-3 is 3 nM; in the data set with COLO357 [1], 16 nM; in the data set with HaCaT, 3 nM; in the data set with HEK293, 16 nM.
`C/C=C/C=C/C(=O)NCC(=O)N[C@H]1CCc2cc(OC)c(OC)c(OC)c2-c2cc3cc(CO)oc3cc21`: the half-maximal inhibitory concentration (IC50) in the data set with BXPC-3, in the data set with COLO357 [1], in the data set on HaCaT and in the data set on HEK293 was 400 nM in each case.
`C/C=C/C=C/C(=O)OCC(=O)N[C@H]1CCc2cc(OC)c(OC)c(OC)c2-c2cc3cc(COC(C)=O)oc3cc21`: the IC50 came out at 16 nM with BXPC-3, 16 nM in the data set with COLO357 [1], 0.6 nM in the data set with HaCaT and 3 nM with HEK293.
In the case of `C/C=C/C(=O)OCC(=O)N[C@H]1CCc2cc(OC)c(OC)c(OC)c2-c2ccc(C(=O)OC)cc21`, the LD50 in data set [8] came out at 6.5 mg/kg. Moreover, the LD100 in [8] was 9.8 mg/kg. For the same molecule, the IC50 was found to be 16 nM in the data set on BXPC-3, 16 nM with COLO357 [1], 3 nM in the data set on HaCaT and 3 nM with HEK293. In addition, the Activity is on record as 60% in the data set with COLO357 [9], 9.3% with COLO357 [10] and 32% in the data set with COLO357 [11]. Moreover, in the data set on COLO357 [6], the outcome was Active.

The term IC50 denotes the midpoint of a concentration-inhibition curve. As a reminder, the LD50 is the dose at which mortality reaches 50%.

The values are drawn from ChEMBL document CHEMBL4699416, “Allocolchicinoids bearing a Michael acceptor fragment for possible irreversible binding of tubulin” (RSC Med Chem, 2020).
